This note sets out measurements from PubChem BioAssay AID809 (SRMLSC, 2007).

As a reminder, the EC50 is the concentration at which the effect is half-maximal.

Activity calls are given as the source filed them.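 Rule for the calls: active = EC50 for reversing nicotinamide-shortened yeast lifespan at or below a set limit; inactive = EC50 above that limit.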 Where only a bound is given, the exact number is not on record here.

In this assay the test system is S. cerevisiae DeaD BB579, nicotinamide rescue growth, OD615 48 h. The assay can be described thus: BB579 yeast growth restoration under nicotinamide – S. cerevisiae, yeast lifespan extension project, dose response (AID 809). The essentials:
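Assay system: Saccharomyces cerevisiae DeaD strain BB579, log-phase cells; Medium: CSMM-D glucose restrictive medium; Dosing: compounds from 0.078 to 10 µM final, 0.5% DMSO; Times: 4 h pre-incubation, 48 h exposure at 30 °C; Technique: optical density at 615 nm (absorbance); Evaluation: culture saturation density reflecting mother-cell replicative lifespan.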
In the case of `CCOC(=O)c1c(C)oc2c1c(C(c1cccnc1)N1CCOCC1)c(O)c1ccccc12` (stereo not given), the EC50 is > 10 µM (inactive).

For the compound `COc1ccc(-c2cc(C(F)(F)F)nc(S(C)(=O)=O)n2)cc1OC`, the EC50 was 8.76 µM.

`CCN1C(=O)C(=Cc2ccc(C)s2)C(=O)N(CC)C1=S`: the EC50 is 3.74 µM.

As for `COc1ccc(/C=C(/C(=O)c2ccc(Cl)cc2Cl)n2cncn2)cc1`, the EC50 was 8.48 µM.

As to `Cc1ccc(C(=O)/C=C\C(=O)c2ccc(C)cc2)cc1`, the EC50 is 9.15 µM.

With `O=C(Oc1ccc2c(c1)OCO2)C12CC3CC(CC(C3)C1)C2`, the EC50 was > 10 µM (inactive).

Take `O=C1/C(=C\c2cccnc2)CN(Cc2ccccc2)C/C1=C\c1cccnc1`: the EC50 is 9.63 µM.

Consider `O=C(CS(=O)c1ccc(C(F)(F)F)cc1[N+](=O)[O-])Oc1ccccc1` (stereo not given), for which the EC50 was 5.19 µM.

Regarding `CCOC(=O)c1ccccc1N1C(=O)CSC1=S`, the EC50 was > 10 µM (inactive).

In the case of `O=S(=O)(Nc1cccc2c1CCCC2)c1ccc(Cl)cc1`, the EC50 is > 10 µM (inactive).

On to `NC(=S)N/N=C/c1coc2cc(Cl)ccc2c1=O`, for which the EC50 was 4.87 µM.

In the case of `CC(=O)Oc1ccccc1N1C(=O)c2ccc(C(=O)O)cc2C1=O`, the EC50 was > 10 µM (inactive).

With `O=C1c2ccccc2NC(c2cnc3ccccc3n2)N1O` (stereo not given), the EC50 was 1.42 µM.

On to `Cc1ccc(/C(O)=C2\C(=O)C(=O)N(c3cc(C)on3)C2c2cccc(Cl)c2)cc1` (stereo not given), for which the EC50 was 9.72 µM.

For `COc1cc(OC)cc(-c2nc3ccccc3c(=O)n2OC(=O)c2ccc(Br)cc2)c1`, the EC50 was 6.14 µM.

For `CN1CCN(C(=S)Nc2cc([N+](=O)[O-])ccc2Cl)CC1`, the EC50 is > 10 µM (inactive).

In the case of `CCCCC(CC)Cn1c2nc3ccccc3nc2c2c(=N)oc(C)nc21` (stereo not given), the EC50 is > 10 µM (inactive).

As for `Cc1ccc(N2NC(=O)/C(=C\c3cc4c(cc3[N+](=O)[O-])OCO4)C2=O)cc1C`, the EC50 is > 10 µM (inactive).

Take `O=C1CC(c2ccccc2)CC(O)=C1C=NCCN1CCN(C(=O)Nc2ccccc2)CC1` (stereo not given): the EC50 is 6.64 µM.

`COc1cc(/C=C/C(=O)c2c(O)cc(C)oc2=O)cc(OC)c1O`: the EC50 is > 10 µM (inactive).

Take `CN(C)C=C1C(=O)N(C2CCCCC2)C(=O)N(C2CCCCC2)C1=O`: the EC50 was 6.96 µM.

As for `O=C1C(C2=C(O)c3ccccc3C2=O)=Nc2ccccc21`, the EC50 was 1.7 µM.

Consider `COc1ccc(/C=C/C(=O)C2C(=O)C=C(C)OC2=O)cc1O` (stereo not given), for which the EC50 is 7.47 µM.

With `Cc1ccc(CNc2nc3ccccc3s2)s1`, the EC50 is > 10 µM (inactive).

Take `CCC(=O)Nc1ccccc1Sc1ncnc2scc(-c3ccccc3)c12`: the EC50 was > 10 µM (inactive).

`COc1ccc2c(=O)c3c(=O)n(Cc4ccco4)c(-c4ccc(C)cc4)nc3oc2c1`: the EC50 was 6.81 µM.

As for `COc1ccc(NC(=S)N2CCN(CCN=CC3=C(O)CC(c4ccccc4)CC3=O)CC2)cc1` (stereo not given), the EC50 is 7.32 µM.

For the compound `Oc1ccc2ccccc2c1C=Nc1ccc(N2CCOCC2)cc1`, the EC50 is > 10 µM (inactive).

With `Cc1cc2c(c(=O)n1CCc1ccccc1)C(c1ccco1)C(C#N)=C(N)O2` (stereo not given), the EC50 was > 10 µM (inactive).

As for `CC(=NCCc1c(C)[nH]c2ccc(C)cc12)C1=C(O)CC(c2ccccc2)CC1=O` (stereo not given), the EC50 was 7.69 µM.

For `O=C1NC(=O)N(CCC2=CCCCC2)C(=O)/C1=C\c1cccs1`, the EC50 is 7.01 µM.

As for `O=S(=O)(ON(c1ccccc1)S(=O)(=O)c1ccccc1)c1ccccc1`, the EC50 is > 10 µM (inactive).

As for `CCC1C/C(=C\c2cccnc2)C(=O)/C(=C/c2cccnc2)C1` (stereo not given), the EC50 was 3.17 µM.

Take `CCOC(=O)c1c(NC(=O)C2C3C=CC(C3)C2C(=O)O)sc2c1CCC(CC)C2` (stereo not given): the EC50 is > 10 µM (inactive).

Regarding `COc1ccc(NCc2nc3ccccc3n2CCOc2ccccc2)cc1`, the half-maximal effective concentration (EC50) was 5.29 µM.

Regarding `CCc1ccc2nc(N3C(=O)C(O)=C(C(=O)c4ccco4)C3c3cccs3)sc2c1` (stereo not given), the EC50 is 9.41 µM.

As for `O=S(=O)(Nc1nc2ccccc2nc1Cl)c1ccc2ccccc2c1`, the EC50 is 7.25 µM.

In the case of `O=c1c2ccccc2sn1-c1ccccc1`, the EC50 is > 10 µM (inactive).

As for `C[C@]12CC[C@@H]3c4ccc(O)cc4CC[C@H]3[C@@H]1CC[C@@H]2OC(=O)CCC(=O)O`, the EC50 was 5.42 µM.

Take `CCOC(=O)COc1ccccc1/C=C\[N+](=O)[O-]`: the EC50 is 1.79 µM.

In the case of `CCOc1ccc(/C=C2/C(=O)NC(=O)N(CCc3ccc(F)cc3)C2=O)cc1`, the EC50 was > 10 µM (inactive).

Consider `Cc1ccc(/C=C/C(=O)C2C(=O)c3ccccc3C2=O)cc1`, for which the half-maximal effective concentration (EC50) is 8.56 µM.

As to `CC1CCCCC1NC(=O)/C(C#N)=C/c1ccccc1F` (stereo not given), the EC50 was 7.11 µM.

As to `COc1ccc(N(C(=O)C(C)C)S(=O)(=O)c2ccc(Cl)cc2)cc1`, the EC50 is > 10 µM (inactive).

On to `CC1(C)Oc2ccccc2OC1(O)c1ccc2ccccc2n1` (stereo not given), for which the EC50 is > 10 µM (inactive).

Consider `COc1ccc(CC(=O)Nc2ccc3c(c2)CCC3)cc1S(=O)(=O)N1CCOCC1`, for which the EC50 was > 10 µM (inactive).

On to `O=C1CC(c2ccccc2)CC(O)=C1C=NCCN1CCNCC1` (stereo not given), for which the EC50 was > 10 µM (inactive).

As for `COc1ccc(N(C)C(=S)Nc2ccc3nc(C)c(C)nc3c2)cc1`, the EC50 is > 10 µM (inactive).

Consider `O=C(Nc1nc2ccccc2n1CCN1CCOCC1)c1cn(-c2ccccc2)nc1-c1ccccc1`, for which the EC50 was > 10 µM (inactive).

On to `Cn1c(=O)c(=O)n(C)c2cc(S(=O)(=O)N3CCN(Cc4ccccc4)CC3)ccc21`, for which the EC50 was > 10 µM (inactive).

Consider `C=CCn1c(C)cc(C(=O)CSc2nc3ccccc3c(=O)[nH]2)c1C`, for which the EC50 was > 10 µM (inactive).

Consider `CC(=O)[C@H]1[C@H](c2cccc(Cl)c2)C(C#N)(C#N)[C@@H]2c3ccccc3C=CN21`, for which the EC50 is 8.71 µM.

Take `Cc1nonc1NC(=O)CSc1nc(C2CCCCC2)nc2ccccc12`: the EC50 is > 10 µM (inactive).

For the compound `COc1ccc(C(=O)Nc2ccc(OCc3ccccc3)cc2)cc1[N+](=O)[O-]`, the EC50 is > 10 µM (inactive).

In the case of `CCCCNC(=O)/C(C#N)=C/c1cccnc1`, the EC50 was 9.27 µM.

Regarding `COc1cccc(/C=C/C(=O)c2c(O)cc(C)oc2=O)c1O`, the EC50 was > 10 µM (inactive).

In the case of `COC(=O)C1=C(N)OC2=C(C(=O)CC(C)(C)C2)C1c1cccs1` (stereo not given), the concentration for a half-maximal effect (EC50) was 8.93 µM.

Consider `CCC(=O)N1CCN(CCN=CC2=C(O)CC(c3cccs3)CC2=O)CC1` (stereo not given), for which the EC50 is 9.98 µM.

`CCOC(=O)c1c(C)oc2c1c(C(c1cccnc1)N1CCCCC1)c(O)c1ccccc12` (stereo not given): the EC50 was > 10 µM (inactive).

In the case of `CC(=Nc1ccc2c(c1)nc(CO)n2C)C1=C(O)CC(C)(C)CC1=O`, the EC50 is > 10 µM (inactive).

For the compound `COCCOC(=O)/C(=C/c1ccc(OC(=O)c2ccccc2)cc1)C(C)=O`, the concentration for a half-maximal effect (EC50) is 4.96 µM.

For `CN1CCC2(CC1)C(C#N)=C(N)NC(S)=C2C#N`, the EC50 is > 10 µM (inactive).

In the case of `N#Cc1cc(C(=O)c2cc(F)ccc2O)cn(-c2nccs2)c1=O`, the EC50 is > 10 µM (inactive).

Take `COc1ccc(/C(O)=C/C(=O)C(=O)Nc2c(C)n(C)n(-c3ccccc3)c2=O)cc1`: the EC50 was 5.85 µM.

Turning to `COCCCNC(CC(=O)Nc1ccc(OC)cc1OC)C(=O)O` (stereo not given), the EC50 was > 10 µM (inactive).

Turning to `Cn1c(SCC(=O)N2CCCc3ccccc32)nnc1-c1c[nH]c2ccccc12`, the EC50 was > 10 µM (inactive).

Turning to `COc1cccc(CSc2nc3ccccc3cc2C=O)c1`, the EC50 is 8.96 µM.

For `c1ccc(-c2c(-c3ccccc3)n(Cc3ccco3)c3ncnc(NCCCn4ccnc4)c23)cc1`, the concentration for a half-maximal effect (EC50) was 1.98 µM.

As for `CC(C)C(c1nnnn1Cc1ccccc1)N1CCN(Cc2ccc3c(c2)OCO3)CC1` (stereo not given), the EC50 is > 10 µM (inactive).

For the compound `Cc1cccc(N2C(=O)C(Oc3ccc(Cl)cc3Cl)C2C=O)c1C` (stereo not given), the EC50 is 6.52 µM.

As to `CCCC(=Nc1ccccc1OC)C1=C(O)CC(c2ccccc2)CC1=O` (stereo not given), the EC50 was 3.21 µM.

Regarding `COC(=O)c1sc(S(=O)(=O)Nc2ccc(Br)cc2)c(C(=O)OC)c1C`, the EC50 was > 10 µM (inactive).

Turning to `O=C(CCl)N1c2ccccc2OCC1c1ccccc1` (stereo not given), the EC50 is 9.75 µM.

Turning to `C=C1C(=O)C=C2CN(C(=O)c3ccccc3)[C@@](Cc3ccc(F)cc3)(C(=O)OC)[C@@H]12`, the EC50 was > 10 µM (inactive).

Consider `O=C(Nc1nccs1)c1ccc2c(=O)n3c(nc2c1)CCCCC3`, for which the EC50 is 7.75 µM.

On to `Cc1cc(C(=O)CN2C(=O)NC(C)(CC(C)C)C2=O)c(C)n1-c1ccc2c(c1)OCO2` (stereo not given), for which the EC50 is > 10 µM (inactive).

In the case of `CCCCCOC(=O)CSc1nc2c(c(=O)[nH]c(=O)n2C)n1CCc1ccccc1`, the EC50 was > 10 µM (inactive).

As to `Oc1ccc2ccccc2c1C=Nc1ccccc1-c1nc2ccccc2[nH]1`, the EC50 was > 10 µM (inactive).

With `CCCCCCCCn1c(=O)c(C(=O)OCC)c(O)c2ccccc21`, the EC50 was 9.18 µM.

For the compound `C[C@]12CC[C@@H](O)C[C@@H]1CC[C@@H]1[C@@H]2CC[C@]2(C)[C@@H](O)CC[C@@H]12`, the EC50 was > 10 µM (inactive).

With `ClC(Cl)(c1nnnn1-c1ccccc1)c1nnnn1-c1ccccc1`, the EC50 is > 10 µM (inactive).

Turning to `CN1C(=O)C(Cl)(Cl)C(=O)c2ccccc21`, the EC50 is > 10 µM (inactive).

As for `O=c1cc(-c2c(F)c(F)c(F)c(F)c2F)oc2c(F)c(F)c(F)c(F)c12`, the EC50 was 5.65 µM.

For `Nc1sc(-c2ccccc2)cc1C(=O)O`, the EC50 is > 10 µM (inactive).

Turning to `CCCCn1c(/N=C/c2ccccc2NS(=O)(=O)c2ccc(C)cc2)nc2ccccc21`, the EC50 is 3.53 µM.

For the compound `CC(=O)N1CCN(CCN=CC2=C(O)CC(c3cccs3)CC2=O)CC1` (stereo not given), the EC50 is > 10 µM (inactive).

With `CCc1ccc(C(=O)CN2C(=O)NC(C)(CCc3ccccc3)C2=O)cc1` (stereo not given), the EC50 is > 10 µM (inactive).

As for `Cc1ccc(OCC(=O)c2c(O)c3ccccc3oc2=O)cc1C`, the 50% effective concentration (EC50) was 8.97 µM.

Consider `Cc1ccc(S(=O)(=O)N[C@@H](Cc2ccccc2)C(=O)CCl)cc1`, for which the EC50 was 5.97 µM.

For `Cc1ccc(/C=C2/C(=O)NC(=O)N(CCc3ccc(F)cc3)C2=O)o1`, the EC50 was > 10 µM (inactive).
